A selection: hits, their analogues and other compounds. The true share with any hit is near 2.3%.
SKN-1 block – suppressors of acrylamide-induced Pgst-4::GFP reporter in worms, primary screen, SKN-1 inhibitor project, whole organism, uHTS, GFP/RFP fluorescence ratio, strain VP596; C. elegans VP596 Pgst-4::GFP/RFP ratio, 24 h; inhibition, % at 21.8 µM; 0.49% of 360,000 active;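 active = interference check ratio from 0.5 to 1.5 plus GFP to RFP signal ratio inhibition reaching or exceeding a fixed threshold, cut at about 30% in these data, passing the limit was not always enough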
MPTP block – mitochondrial permeability transition pore inhibitors, primary screen, biochemical, isolated mouse mitochondria, absorbance; Ca2+ swelling absorbance, 30 min; inhibition, % at 10 µM; 1.4% of 360,000 active;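 active = inhibition of 50% or more, scaled per plate between neutral and stimulator controls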;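 note: 0% = DMSO wells given calcium and 100% = 1 mM EGTA wells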
MT1-MMP act inh – blockers of MT1-MMP proenzyme processing, primary screen, HT1080 RFP-PRO-GFP cells, GFP/RFP fluorescence | GFP/RFP ratio change, % at 20 µM | GFP/RFP ratio fluorescence, overnight; percent of plate control window, DMSO zero | Matrix metalloproteinase-14 (Homo sapiens), P50281 | 0.061% of 360,000 active;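 active = GFP/RFP ratio change of at least 30% with cell ATP level not reduced by more than half and red fluorescence within 50% of control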
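Material: RFP-PRO-GFP reporter HT1080 cells. Dosing: single-point 20 µM compound, 1% DMSO. Controls: DMSO and RFP-L50D-GFP cell wells. Timing: cells overnight before dosing, compound overnight, 37 °C, 5% CO2. Measure: GFP/RFP fluorescence ratio.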
ATG4B inh – ATG4B protease inhibitors, primary screen, biochemical, fluorescence, uHTS; Cysteine protease ATG4B (Homo sapiens), Q9Y4P1; ATG4B cleavage of LC3-PLA2, NBD-HPC fluorescence, 1 h; inhibition, % at 8.33 µM; 0.51% of 340,000 active; AID 504462, 2011; in the data active = inhibition above about 40%
Target sequence (Q9Y4P1 whole entry, looked up): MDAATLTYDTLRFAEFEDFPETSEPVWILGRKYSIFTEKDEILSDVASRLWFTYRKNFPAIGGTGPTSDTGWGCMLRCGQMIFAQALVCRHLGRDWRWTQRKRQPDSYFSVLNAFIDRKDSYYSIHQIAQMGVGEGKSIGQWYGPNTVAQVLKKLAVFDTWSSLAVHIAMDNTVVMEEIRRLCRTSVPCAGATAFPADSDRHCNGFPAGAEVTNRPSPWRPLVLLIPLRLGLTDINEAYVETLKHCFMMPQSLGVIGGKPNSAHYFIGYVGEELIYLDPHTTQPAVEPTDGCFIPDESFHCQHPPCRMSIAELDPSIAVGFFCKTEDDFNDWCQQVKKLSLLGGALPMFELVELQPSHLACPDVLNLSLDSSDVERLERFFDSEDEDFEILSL
ATG4B confirm – ATG4B protease inhibitors, retest, confirmation, biochemical, fluorescence, single concentration; shares compounds with ATG4B inh; ATG4B protease fluorescent substrate cleavage assay; inhibition, % at 8.33 µM; 92% of 320 active; AID 504757, 2011; in the data active = inhibition above about 39%
PLA2 ctr – PLA2 enzyme inhibition, counter-screen for ATG4B inhibitor project, biochemical, single concentration, uHTS hits; shares compounds with ATG4B inh; purified PLA2, NBD-C6-HPC fluorescence, 45 min; inhibition, % at 8.33 µM; 66% of 1,600 active; in the data active = inhibition above about 50%
Target sequence (P04054 whole entry, looked up): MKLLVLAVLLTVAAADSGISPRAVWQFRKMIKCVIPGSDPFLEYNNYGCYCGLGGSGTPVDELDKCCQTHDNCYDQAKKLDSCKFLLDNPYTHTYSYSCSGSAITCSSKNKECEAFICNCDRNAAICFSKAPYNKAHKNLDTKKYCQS
* marks the source's active call; other numbers are inactive results; nt = no result shown.

SMILES | SKN-1 block | MPTP block | MT1-MMP act inh | ATG4B inh | PLA2 ctr | others
Cn1cccc1/C=C1\CCC/C(=C\c2cccn2C)C1=O | 13.1 | 1.0 | -237.9 | 45.5* | 58.8*
COc1ccc(Br)cc1/C=C(\C(=O)O)c1ccc(S(=O)(=O)N2CCCC2)s1 | 8.4 | -0.3 | 1.6 | 67.5* | 76.1*
COC(=O)[C@]1(CC(C)C)N[C@H](c2ccc(-c3cccc(Cl)c3)cc2)[C@@H]2C(=O)N(C)C(=O)[C@@H]21 | 15.0 | 0.9 | -0.5 | 2.4 | nt
CC(C)C(=O)Nc1ccc(N2CCN(C(=O)c3cccs3)CC2)cc1 | -1.4 | -0.5 | -1.1 | 2.5 | nt
CCOC(=O)c1c(/N=C/C2=C(O)CC(C)(C)CC2=O)sc(C(C)=O)c1C | 7.2 | 2.1 | 1.5 | -0.9 | nt
O=C(CSc1nnc(-c2ccc(Br)o2)n1Cc1ccccc1)c1ccccc1F | 32.6 | 0.9 | 2.7 | 56.9* | 57.4*
O=C(Nc1ccc(Cl)cc1)NC1CCCc2ccccc21 (stereo not drawn) | 10.9 | 3.0 | -0.9 | 68.0* | 66.2*
Cc1ccc(S(=O)(=O)NCC2CCCO2)cc1 (stereo not drawn) | 7.7 | 1.7 | 1.7 | -0.1 | nt
CC1(C)CC(=O)C(C=NCC2CCN(C(=S)Nc3cccc(Cl)c3)CC2)=C(O)C1 | 13.8 | 0.5 | 3.4 | -9.3 | nt
COc1c(C(=O)Nc2ccc(Br)cn2)ccc2ccccc12 | -4.3 | 1.2 | -0.9 | -3.1 | nt
CCc1nc(N2CCCCC2C)c2oc3ccccc3c2n1 (stereo not drawn) | 9.0 | 1.0 | -9.7 | 45.2* | 56.4*
COc1ccc(-c2ccc(C#N)c(SCC(=O)Nc3sc4c(c3C#N)CCC4)n2)cc1OC | 23.9 | 1.1 | -64.3 | 72.5* | -4.2 | ATG4B confirm=83.8*
CCCCOc1ccc(-c2c(C#N)c(N)nc(SCC(N)=O)c2C#N)cc1 | 6.2 | 1.5 | 7.1 | 52.8* | 58.3*
Cn1c2c(c3ccccc31)CCN(CCCCN1CCN(c3ccccc3)CC1)C2=O | -8.2 | 2.1 | 5.0 | 0.3 | nt
O=C(O)c1cccc2c(-c3ccccc3)c(-c3ccccc3)[nH]c12 | -12.0 | 12.0 | -1.8 | 68.6* | 74.7*
NC1=NC[C@H](Cc2ccc(O)cc2)N1CC1CCCCC1 | 2.5 | -0.5 | -2.4 | -11.2 | nt
Nc1ccc(N=Nc2ccccc2)cc1[N+](=O)[O-] | 56.6* | 20.5 | 6.5 | -6.5 | nt
Cc1ccc(N=C2SC(C(=O)Nc3ccc(OC(F)(F)F)cc3)C(N)=C2C(=O)Nc2c(C)cc(C)cc2C)cc1 (stereo not drawn) | 3.4 | 39.8 | -27.0 | 61.9* | 61.5*
Cc1noc(/C=C/c2ccco2)c1S(=O)(=O)N1CCC(C(=O)N2c3ccccc3CC2C)CC1 (stereo not drawn) | 9.4 | 5.5 | -23.2 | 47.7* | 75.8*
Cc1ccc(N=Nc2c(N)nn(-c3ccccc3)c2N)cc1 | 6.0 | -2.0 | 3.6 | 57.3* | 70.8*
Oc1c(Cl)cc(Cl)cc1C=Nc1ccc2c(c1)OCCO2 | -3.9 | 3.0 | -0.6 | 48.1* | 31.7 | ATG4B confirm=53.6*
O=C(O)Cc1sc(NC2CCCCC2)nc1-c1ccc(Cl)cc1 | 3.8 | -0.4 | -46.9 | 53.8* | 31.8 | ATG4B confirm=64.6*
CC(C)(C)c1nc(SCC(=O)c2ccccc2)c2ccccc2n1 | 9.4 | 0.1 | -3.4 | 50.5* | 31.8 | ATG4B confirm=69.7*
C[C@@H]1CN([C@H](C)CO)C(=O)c2cc(Br)cnc2O[C@@H]1CN(C)C(=O)c1cccc(F)c1 | -12.7 | -0.9 | 0.1 | nt | nt
O=C1C(SCCO)=C(SCCO)C(=O)c2ccccc21 | 0.2 | 5.2 | -77.7 | 44.0* | -15.7 | ATG4B confirm=71.8*
SMILES | SKN-1 block | MPTP block | MT1-MMP act inh | ATG4B inh | PLA2 ctr | others
O=C(Nc1ccc(-c2nnc3n2CCCCC3)cc1)c1cc2ccccc2o1 | 2.0 | 1.2 | -0.6 | -10.1 | nt
Cc1ccc(S(=O)(=O)/C(C#N)=C/c2c(N3CCN(C)CC3)nc3c(C)cccn3c2=O)cc1 | -25.1 | -6.2 | -4.1 | 49.6* | 58.9*
Cc1ccc(OCCC(=O)OCC(=O)Nc2ccc(F)cc2)cc1 | 8.5 | -0.4 | -2.2 | 5.9 | nt
Cc1noc(NS(=O)(=O)c2ccc(NC(=O)C(Cl)(Cl)Cl)cc2)c1C | -6.0 | -1.1 | -1.3 | 0.0 | nt
O=C1CC(=O)N(Cc2ccco2)C(=O)N1 | 7.8 | -0.3 | -87.6 | -1.9 | nt
Cn1cccc1-c1cc(C(=O)N/N=C/c2cc(Br)ccc2O)[nH]n1 | 15.7 | 0.7 | 0.5 | 49.1* | 56.0*
C=CCN1CC(C(=O)N2CCC(Cc3ccc(Cl)cc3)(C(=O)OCC)CC2)CC1=O (stereo not drawn) | 6.0 | 1.1 | 0.5 | -11.9 | nt
Cc1ccc(/C=C2\SC(=S)N(CCCC(=O)Nc3cccnc3)C2=O)cc1 | -12.1 | 13.4 | -1.6 | 8.3 | nt
Cc1nn(-c2ccccc2)c(N)c1N=Nc1ccc2ccccc2c1 | 20.6 | 5.2 | -0.3 | 78.2* | 91.5*
CC1(C)C2CCC1(C)C1(C2)NC(=O)c2ccccc2O1 (stereo not drawn) | 4.5 | 24.6 | 0.9 | 45.0* | 33.7 | ATG4B confirm=70.0*
Cc1[nH]c(C)c(S(=O)(=O)Nc2ccc(OC(F)(F)F)cc2)c1C(=O)N1CCCCC1 | -4.9 | -0.6 | -0.4 | -1.7 | nt
FC(F)Sc1ccc(NC(=S)NC2CCC(NC(=S)Nc3ccc(SC(F)F)cc3)CC2)cc1 (stereo not drawn) | 43.7 | 3.6 | 4.1 | -9.2 | nt
Cc1ccc(S(=O)(=O)/C(C#N)=C/c2c(N3CC(C)OC(C)C3)nc3c(C)cccn3c2=O)cc1 (stereo not drawn) | -2.6 | 11.9 | -11.3 | 43.7* | 51.1*
COc1ccc(N/C(=C2\CCCC2=O)C2CCCCC2)cc1 | -4.9 | 0.5 | -1.8 | 55.8* | 59.7*
COc1cccc(-n2c(SCc3cc(=O)oc4cc(O)c(O)cc34)nc3ccccc3c2=O)c1 | 12.9 | 29.3 | 6.8 | 99.4* | 99.6*
O=C(Nc1nc(-c2ccccc2)cs1)NC1CCCCC1 | 20.4 | 15.7 | 0.1 | 58.4* | 65.5*
c1ccc(SCc2nc3ccccc3s2)nc1 | 30.6 | 0.1 | -3.3 | -6.3 | nt
O=C(Nc1ccccc1C(=O)N1CCCCC1)c1ccccc1C(F)(F)F | -0.1 | -1.4 | -2.1 | 5.4 | nt
O=C(O)COc1ccc(NC(=O)c2ccc3c(c2)C(=O)N(CC2CCCO2)C3=O)cc1 (stereo not drawn) | -11.2 | -0.7 | -1.6 | nt | nt
CCc1nc(N2CCN(Cc3ccc4c(c3)OCO4)CC2)c2oc3ccccc3c2n1 | 14.8 | 2.3 | -9.1 | 49.3* | 70.2*
COc1ccc(CN2C(=O)c3ccccc3C(/C=N/OCc3ccc(Cl)cc3)C2=O)cc1 (stereo not drawn) | -5.1 | 0.0 | -0.4 | 28.0 | nt
CNC(=O)N(O)C1N(NC(=O)Nc2cccc3ccccc23)C(=S)SC1(C)C (stereo not drawn) | -3.1 | -1.6 | -2.0 | -7.4 | nt
O=C(NCC(c1cccs1)N1CCOCC1)c1ccc(Cl)c([N+](=O)[O-])c1 (stereo not drawn) | 3.7 | -0.4 | 1.9 | 5.7 | nt
O=C(C1CC12CCCC2)N1CCC(CO)(Cc2ccccc2Cl)CC1 (stereo not drawn) | 2.5 | 7.3 | -6.5 | 14.3 | nt
O=C(c1ccccc1)c1cc([N+](=O)[O-])ccc1N1CCOCC1 | 7.0 | 0.0 | 14.5 | -3.8 | nt

Assay outcomes from PubChem BioAssay.
